Type in all cases: functional
One test relates to Bacillus subtilis. Briefly: Antibacterial activity against Bacillus subtilis KCTC 1021 after 24 hrs by broth microdilution method. The following applies: KCTC 1021, 24 h. The method in brief: (§1)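 Broth microdilution in Mueller–Hinton broth. Strains grown to mid-log phase and diluted 1000-fold in the same medium. Cells at 10^5/mL, 0.2 mL/well. Test samples prepared in DMSO (final ≤0.05%), with 0.05% DMSO as vehicle control. Serial 2-fold dilutions, 24 h at 37 °C. Growth read as absorbance at 650 nm. MIC is the lowest concentration giving complete growth inhibition, done in triplicate.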
(Dilution methods test growth across graded concentrations, often in twofold steps.)

For test [1], the system named is Staphylococcus aureus. Briefly: Antibacterial activity against methicillin-resistant Staphylococcus aureus CCARM 3167 after 24 hrs by broth microdilution method. To be noted: CCARM 3167, 24 h. The gist of the method: (§2)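 Broth microdilution in Mueller−Hinton broth. Strains grown to mid-log phase in the same medium and diluted 1000-fold, then inoculated at 10^5 cells/mL. Compounds dissolved in DMSO (final ≤0.05%) and tested as serial 2-fold dilutions; 0.05% DMSO as vehicle control. Incubated 24 h at 37 °C with growth read as absorbance at 650 nm. MIC taken as the lowest concentration completely inhibiting growth, in triplicate.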

In the next test the test system is Escherichia coli. As to the kind of experiment: Antibacterial activity against Escherichia coli CCARM 1356 after 24 hrs by broth microdilution method. To be noted: CCARM 1356, 24 h. The gist of the method:
as §1

Test [2] has as its system Staphylococcus aureus. Briefly: Antibacterial activity against Staphylococcus aureus RN4220 after 24 hrs by broth microdilution method. To be noted: RN4220, 24 h. The method in brief: as §2
The subject of another test is Streptococcus pneumoniae. Briefly: Antibacterial activity against Streptococcus pneumoniae KCTC 5412 after 24 hrs by broth microdilution method. To be noted: KCTC 5412, 24 h. The gist of the method:
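Broth microdilution with cells grown in Todd–Hewitt medium instead of Mueller–Hinton broth. Cells at 10^5/mL, 0.2 mL/well. Test samples prepared in DMSO (final ≤0.05%), with 0.05% DMSO as vehicle control. Serial 2-fold dilutions, 24 h at 37 °C. Growth read as absorbance at 650 nm. MIC is the lowest concentration giving complete growth inhibition, done in triplicate.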

For test [3], the system named is Staphylococcus aureus. Briefly: Antibacterial activity against quinolone-resistant Staphylococcus aureus CCARM 3505 after 24 hrs by broth microdilution method. The following applies: CCARM 3505, 24 h. The gist of the method: as §2
A further test deals with Enterococcus faecalis. Briefly: Antibacterial activity against Enterococcus faecalis KCTC 5191 after 24 hrs by broth microdilution method. The following applies: KCTC 5191, 24 h. The method in brief: as §1
Another test concerns Pseudomonas aeruginosa. As to the kind of experiment: Antibacterial activity against Pseudomonas aeruginosa KCTC 2004 after 24 hrs by broth microdilution method. To be noted: KCTC 2004, 24 h. The method in brief:
as §1

≈ marks a conversion by molar mass, not a printed value. Square brackets hold non-standard residues; d marks the D form. Peptide text beside a SMILES is read from it. Trp(5-Cl) = N[C@@H](Cc1c[nH]c2ccc(Cl)cc12)C(=O)O; dAsn(3R-OH) = NC(=O)[C@H](O)[C@@H](N)C(=O)O; aIle = CC[C@@H](C)[C@H](N)C(=O)O; Orn = NCCC[C@H](N)C(=O)O

The MIC is the lowest concentration that inhibits growth of the organism.

Regarding `CC[C@@H](C)[C@@H]1NC(=O)[C@@H](CCC(C)C)NC(=O)[C@@H](C(C)C)NC(=O)[C@H](Cc2c[nH]c3ccc(Cl)cc23)NC(=O)[C@@H]([C@@H](O)C(N)=O)NC(=O)[C@H](CCCN)NC1=O`, the MIC stood at 8 µg/mL (≈ 9.95 µM) against Bacillus subtilis; 16 µg/mL (≈ 19.9 µM) with Staphylococcus aureus [1]; 128 µg/mL (≈ 159 µM) with Escherichia coli; 16 µg/mL (≈ 19.9 µM) in the test on Staphylococcus aureus [2]; 16 µg/mL (≈ 19.9 µM) with Streptococcus pneumoniae; 8 µg/mL (≈ 9.95 µM) against Staphylococcus aureus [3]. The MIC in the test on Enterococcus faecalis amounted to 8 µg/mL (≈ 9.95 µM); in the test on Pseudomonas aeruginosa, 128 µg/mL (≈ 159 µM).

Take `CC[C@@H](C)[C@@H]1NC(=O)[C@@H](CC(C)C)NC(=O)[C@@H](C(C)C)NC(=O)[C@H](Cc2c[nH]c3ccc(Cl)cc23)NC(=O)[C@@H]([C@@H](O)C(N)=O)NC(=O)[C@H](CCCN)NC1=O` (cyclo([Orn][dAsn(3R-OH)][Trp(5-Cl)][dV][dL][aIle])): the MIC with Bacillus subtilis was 8 µg/mL (≈ 10.1 µM); with Staphylococcus aureus [1], 32 µg/mL (≈ 40.5 µM); in the test on Escherichia coli, 64 µg/mL (≈ 81 µM); in the test on Staphylococcus aureus [2] it was 16 µg/mL (≈ 20.2 µM); with Streptococcus pneumoniae, 8 µg/mL (≈ 10.1 µM); in the test with Staphylococcus aureus [3] it was 16 µg/mL (≈ 20.2 µM). Also, the values for the MIC against Enterococcus faecalis and against Pseudomonas aeruginosa were 8 µg/mL (≈ 10.1 µM) and 128 µg/mL (≈ 162 µM), respectively.

In the case of `O=C(O)c1cn(C2CC2)c2cc(N3CCNCC3)c(F)cc2c1=O` [CIPROFLOXACIN], the MIC in the test with Bacillus subtilis worked out at 0.015 µg/mL (≈ 0.0453 µM); in the test with Staphylococcus aureus [1] it was 4 µg/mL (≈ 12.1 µM); in the test on Escherichia coli, 64 µg/mL (≈ 193 µM); against Staphylococcus aureus [3], 32 µg/mL (≈ 96.6 µM); against Enterococcus faecalis, 1 µg/mL (≈ 3.02 µM).

Values taken from ChEMBL document CHEMBL4130534, “Genomics-Driven Discovery of Chlorinated Cyclic Hexapeptides Ulleungmycins A and B from a Streptomyces Species” (2017).
